This note sets out measurements from PubChem BioAssay.

Assay [1] is described as follows: Her2 expression decrease, cell viability multiplex – SKBR3 breast tumor cells, AlphaScreen, ATP viability, primary screen (AID 461;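 active = Her2 level under about 52% in both replicate screens, with viability over 70% of control, limit read from the data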;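 as to Her2 level: lower value means less Her2 protein in the cells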;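 as to viability: percent of carrier control wells set as 100% viability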). Particulars: SKBR3 Her2 protein level, 18-24 h, measured here: SKBR3 viability, ATP luminescence, at 10 µM.
For assay [2], the target named is Receptor tyrosine-protein kinase erbB-2 (Homo sapiens) (UniProt P04626). Described as above. Particulars: 18-24 h, at 10 µM, stronger effect = lower value.
Assay [3] is described as follows: reduced viability of SK-BR-3 breast cancer cells – cell-based, 24 h, human, pilot screen (AID 572;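 active = viability at or below 10% of carrier control in both of two separate runs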;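 also: compound exposure lasted between 18 and 24 h rather than exactly 24 h; 100% = carrier-treated control wells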). The settings on record: SK-BR-3 viability, CellTiter-Glo luminescence, at 10 µM, stronger effect = lower value. (Cellular ATP, detected with luciferase, serves as a proxy for viable cell number.)
The nature of assay [4]: HUVEC growth inhibition – cell-based, human, primary screen (AID 575;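 active = viability at or below 30% in both replicate assays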;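 also: 100% = median of untreated cell wells with 0.1% DMSO on each plate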). Particulars: HUVEC proliferation, CellTiter-Glo luminescence, 72 h; at 10 µM; stronger effect = lower value. In a few lines: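 Assay system: Primary human umbilical vein endothelial cells | Quantity: 1250 cells per well | Medium: Supplemented EBM, 2% fetal bovine serum | Detection: CellTiter-Glo luminescence measuring cellular ATP | Read-out: % viability vs DMSO wells | Plate: Collagen-coated 384-well format | Times: 72 h exposure, 37 °C, 5% CO2, 30 min RT equilibration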

Assay [5] is described as follows: H69AR cell proliferation blockers – human, duplicate replicates, primary screen (AID 580).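 Also: 100% = mean luminescence of untreated wells and 0% = no signal.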 Particulars: H69AR lung tumor cells viability, ATP luminescence, 72 h; at 10 µM; stronger effect = lower value.
The nature of assay [6]: MRP1 drug-resistance reversers in H69AR cells – cell-based, doxorubicin co-treatment, pilot screen (AID 601;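 active = viability loss from added drug above about 55%, and viability with drug at most 40%, in both replicates, limit read from the data, passing the limit was not always enough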). The settings on record: CellTiter-Glo, 72 h, at 10 µM; for differential viability (reversal): stronger effect = higher value.
A short description of assay [7]: yeast transport mutant growth inhibition pilot in 384-well plates, post-Golgi transport modulator project (AID 636; in the data active = inhibition above about 31%). Particulars: absorbance 615 nm, about 18 h, stronger effect = higher value.
A short description of assay [8]: growth suppression of yeast trafficking mutant, preliminary HTS, modulators of trafficking downstream of Golgi apparatus project, 1536-format plate, OD 615 nm (AID 637; in the data active = inhibition above about 30%). Particulars: yeast transport mutant growth, absorbance 615 nm, 18 h; stronger effect = higher value.
[9] abbreviates: H69AR cells + 2 uM doxorubicin, measured here: viability with 2 uM doxorubicin, stronger effect = lower value.
The mark [10] stands for this setting: H69AR cells, compound alone cytotoxicity.

Structures are written as SMILES. The source made the active and inactive calls.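 The calls were made as follows, unless noted: active = viability at or under a set limit in both replicates, limit being median viability minus 3 SD (cut at about 48% in these data, passing the limit was not always enough); inconclusive = at or under the limit in just one replicate; inactive = at or above the limit in both replicates.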

Receptor tyrosine-protein kinase erbB-2 (Homo sapiens), sequence (P04626 whole entry, looked up): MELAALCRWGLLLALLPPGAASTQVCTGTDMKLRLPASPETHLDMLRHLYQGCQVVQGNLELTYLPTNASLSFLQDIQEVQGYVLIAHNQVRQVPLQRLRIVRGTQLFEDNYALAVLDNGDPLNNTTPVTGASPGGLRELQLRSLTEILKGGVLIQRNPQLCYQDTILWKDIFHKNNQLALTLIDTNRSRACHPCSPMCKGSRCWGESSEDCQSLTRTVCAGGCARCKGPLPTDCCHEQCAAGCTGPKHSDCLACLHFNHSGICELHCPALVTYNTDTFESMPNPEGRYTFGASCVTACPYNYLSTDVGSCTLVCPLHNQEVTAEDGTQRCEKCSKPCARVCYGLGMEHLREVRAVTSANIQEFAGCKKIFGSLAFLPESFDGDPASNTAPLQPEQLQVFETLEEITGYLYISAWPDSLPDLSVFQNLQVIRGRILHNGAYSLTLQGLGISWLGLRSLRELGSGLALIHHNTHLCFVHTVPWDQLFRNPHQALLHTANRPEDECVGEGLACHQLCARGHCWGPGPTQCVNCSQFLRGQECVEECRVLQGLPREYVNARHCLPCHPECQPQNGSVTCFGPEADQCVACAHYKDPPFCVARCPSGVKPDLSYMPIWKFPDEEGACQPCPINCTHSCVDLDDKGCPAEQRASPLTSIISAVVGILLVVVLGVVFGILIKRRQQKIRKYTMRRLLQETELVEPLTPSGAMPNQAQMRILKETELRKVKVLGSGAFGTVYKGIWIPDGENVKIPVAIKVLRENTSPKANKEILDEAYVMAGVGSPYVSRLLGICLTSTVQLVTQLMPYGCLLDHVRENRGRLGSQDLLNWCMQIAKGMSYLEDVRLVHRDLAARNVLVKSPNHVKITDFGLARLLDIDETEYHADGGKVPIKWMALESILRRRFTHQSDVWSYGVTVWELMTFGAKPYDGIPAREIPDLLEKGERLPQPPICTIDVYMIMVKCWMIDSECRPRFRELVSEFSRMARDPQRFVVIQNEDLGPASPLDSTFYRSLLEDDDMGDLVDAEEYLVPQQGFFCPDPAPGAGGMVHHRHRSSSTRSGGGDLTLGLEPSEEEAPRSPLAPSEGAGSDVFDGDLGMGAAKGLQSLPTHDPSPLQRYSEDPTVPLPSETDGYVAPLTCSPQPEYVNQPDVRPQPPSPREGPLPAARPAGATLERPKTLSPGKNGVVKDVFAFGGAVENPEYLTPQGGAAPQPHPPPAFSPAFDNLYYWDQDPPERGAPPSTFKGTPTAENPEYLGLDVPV

The term viability denotes a read-out of living cells in per cent, often relative to untreated cells. In general, inhibition refers to the drop in the measured response relative to a control, in per cent. As for `CCOC(=O)c1cccc(NC(=O)CSc2nnc(C3CCCCC3)n2C)c1`, the viability in assay [1] is 91%; in assay [3], 91% (inactive); in assay [4] it was 92.3% (inactive); in assay [5], 91.3% (inactive); in assay [6] (setting [9]), 84.7%; in assay [6] (setting [10]), 91.3%. For the same compound, the Her2 level in assay [2] is 89% (inactive). The differential viability (reversal) in assay [6] (H69AR cells + 2 uM doxorubicin) is 6.58% (inactive). The inhibition is -6.22% (inactive) in assay [7] and -0.95% (inactive) in assay [8].
Regarding `CCOC(=O)CSc1nnc(-c2cccnc2)n1Cc1ccccc1`, the viability is 91.5% in assay [1]; 91.5% (inactive) in assay [3]; 106% (inactive) in assay [4]; 96.4% (inactive) in assay [5]; 96.2% in assay [6] (setting [9]); 96.4% in assay [6] (setting [10]). Besides, the Her2 level in assay [2] is 108% (inactive). In assay [6] (H69AR cells + 2 uM doxorubicin), the differential viability (reversal) was 0.125% (inactive). Also, the values for the inhibition in assay [7] and in assay [8] were 1.45% (inactive) and -12.3% (inactive), respectively.
`COc1ccc(S(=O)(=O)NCC(c2cccnc2)N2CCN(c3ccc(F)cc3)CC2)cc1C` (stereo not given): the viability in assay [1] was 91.5%; in assay [3], 91.5% (inactive); in assay [4], 99.1% (inactive); in assay [5], 87.4% (inactive); in assay [6] (setting [9]), 88.1%; in assay [6] (setting [10]), 87.4%. In addition, the Her2 level in assay [2] is 80% (inactive). For the same compound, the differential viability (reversal) in assay [6] (H69AR cells + 2 uM doxorubicin) was -0.665% (inactive). Besides, the results for the inhibition in assay [7] and in assay [8] were -1.04% (inactive) and -0.98% (inactive), respectively.
Consider `COc1ccc(NC(=O)Cn2nnc(-c3ccccc3N)n2)cc1OC`, for which the viability in assay [1] is 106%; in assay [3], 106% (inactive); in assay [4], 94.4% (inactive); in assay [5], 97.8% (inactive); in assay [6] (setting [9]), 93.3%; in assay [6] (setting [10]), 97.8%. Besides, the Her2 level in assay [2] is 108% (inactive). Further, the differential viability (reversal) in assay [6] (H69AR cells + 2 uM doxorubicin) is 4.44% (inactive). Also, the inhibition is -5.07% (inactive) in assay [7] and 10% (inactive) in assay [8].
On to `Cc1cc(C2C(C#N)=C(N)SC(N)=C2C#N)c(C)s1`, for which the viability is 107% in assay [1]; 107% (inactive) in assay [3]; 82.4% (inactive) in assay [4]; 94.7% (inactive) in assay [5]; 87.5% in assay [6] (setting [9]); 94.7% in assay [6] (setting [10]). For the same compound, the Her2 level in assay [2] was 100% (inactive). For the same compound, in assay [6] (H69AR cells + 2 uM doxorubicin), the differential viability (reversal) is 7.28% (inactive). For the same compound, the inhibition in assay [7] was -2.89% (inactive); in assay [8] it was 7.21% (inactive).
On to `O=C(C1CC1)N1CCc2cc(S(=O)(=O)N(CCO)Cc3ccccc3)ccc21`, for which the viability in assay [1] is 94%; in assay [3] it was 94% (inactive); in assay [4], 77% (inactive); in assay [5], 98.8% (inactive); in assay [6] (setting [9]) it was 100%; in assay [6] (setting [10]) it was 98.8%. The Her2 level in assay [2] is 102% (inactive). In assay [6] (H69AR cells + 2 uM doxorubicin), the differential viability (reversal) was -1.38% (inactive). Moreover, the results for the inhibition in assay [7] and in assay [8] were -0.4% (inactive) and -0.33% (inactive), respectively.
Turning to `CCNc1nc(NCC)n2c(SCc3nc4ccccc4c(=O)[nH]3)nnc2n1`, the viability in assay [1] is 100%; in assay [3], 100% (inactive); in assay [4], 106% (inactive); in assay [5], 78.1% (inactive); in assay [6] (setting [9]), 87.2%; in assay [6] (setting [10]), 78.1%. Besides, in assay [2], the Her2 level is 112% (inactive). In assay [6] (H69AR cells + 2 uM doxorubicin), the differential viability (reversal) was -9.12% (inactive). The figures for the inhibition in assay [7] and in assay [8] were -1.58% (inactive) and -0.66% (inactive), respectively.
In the case of `CCOC(=O)c1sc(N)c(C(=O)OCC)c1COC(=O)C1CC(=O)N(Cc2ccco2)C1` (stereo not given), the viability was 91.5% in assay [1]; 91.5% (inactive) in assay [3]; 80.7% (inactive) in assay [4]; 72.4% (inactive) in assay [5]; 49.8% in assay [6] (setting [9]); 72.4% in assay [6] (setting [10]). The Her2 level in assay [2] is 113% (inactive). Besides, the differential viability (reversal) in assay [6] (H69AR cells + 2 uM doxorubicin) is 22.6% (inactive). For the same compound, the inhibition in assay [7] is -7.6% (inactive); in assay [8], -8.71% (inactive).
For the compound `O=C(COc1ccccc1)Nc1ccc(-c2nnc(-c3ccco3)o2)cc1`, the viability in assay [1] was 128%; in assay [3] it was 128% (inactive); in assay [4], 102% (inactive); in assay [5], 95.5% (inactive); in assay [6] (setting [9]), 86.8%; in assay [6] (setting [10]), 95.5%. In addition, in assay [2], the Her2 level was 108% (inactive). Further, in assay [6] (H69AR cells + 2 uM doxorubicin), the differential viability (reversal) is 8.73% (inactive). In addition, the values for the inhibition in assay [7] and in assay [8] were -6.97% (inactive) and -1.15% (inactive), respectively.
In the case of `O=S(=O)(c1ccc(S(=O)(=O)N2CCN3CCCC3C2)cc1)N1CCCC1` (stereo not given), the viability in assay [1] was 80.5%; in assay [3] it was 80.5% (inactive); in assay [4], 104% (inactive); in assay [5] it was 98.9% (inactive); in assay [6] (setting [9]), 82.8%; in assay [6] (setting [10]), 98.9%. In addition, in assay [2], the Her2 level is 90.5% (inactive). For the same compound, the differential viability (reversal) in assay [6] (H69AR cells + 2 uM doxorubicin) was 16.1% (inactive). Besides, the inhibition was -0.77% (inactive) in assay [7] and 0.17% (inactive) in assay [8].
On to `CC(C)Oc1ccc(N2CC(C(=O)Nc3ccccc3F)CC2=O)cc1` (stereo not given), for which the viability in assay [1] is 101%; in assay [3], 101% (inactive); in assay [4], 92.6% (inactive); in assay [5] it was 97.6% (inactive); in assay [6] (setting [9]) it was 89.1%; in assay [6] (setting [10]), 97.6%. The Her2 level in assay [2] is 122% (inactive). In addition, the differential viability (reversal) in assay [6] (H69AR cells + 2 uM doxorubicin) is 8.51% (inactive). In addition, the inhibition was -1.17% (inactive) in assay [7] and -10.3% (inactive) in assay [8].
Take `CCOC(=O)C1=C(C)N=C2SC(C)C(=O)N2C1c1cccc(F)c1` (stereo not given): the viability in assay [1] is 102%; in assay [3] it was 102% (inactive); in assay [4] it was 85.2% (inactive); in assay [5], 87.5% (inactive); in assay [6] (setting [9]), 86.7%; in assay [6] (setting [10]), 87.5%. Further, the Her2 level in assay [2] was 89.5% (inactive). The differential viability (reversal) in assay [6] (H69AR cells + 2 uM doxorubicin) is 0.855% (inactive). The inhibition in assay [7] was -3.82% (inactive); in assay [8], 1.13% (inactive).
Consider `CCOC(=O)c1c(NC(=O)CSc2nc3c(c(=O)n(C)c(=O)n3C)n2C(C)C)sc(C)c1C`, for which the viability in assay [1] was 106%; in assay [3] it was 106% (inactive); in assay [4], 91.4% (inactive); in assay [5], 89.9% (inactive); in assay [6] (setting [9]), 92.1%; in assay [6] (setting [10]), 89.9%. In addition, the Her2 level in assay [2] is 94% (inactive). For the same compound, the differential viability (reversal) in assay [6] (H69AR cells + 2 uM doxorubicin) was -2.12% (inactive). Further, the inhibition in assay [7] was -0.53% (inactive); in assay [8], -3.23% (inactive).
As for `COc1ccc(NC(=O)CCc2nc(-c3ccccc3F)no2)cc1`, the viability in assay [1] is 115%; in assay [3] it was 115% (inactive); in assay [4], 91.9% (inactive); in assay [5], 93.6% (inactive); in assay [6] (setting [9]), 89.1%; in assay [6] (setting [10]), 93.6%. Besides, in assay [2], the Her2 level is 99% (inactive). The differential viability (reversal) in assay [6] (H69AR cells + 2 uM doxorubicin) is 4.53% (inactive). For the same compound, the results for the inhibition in assay [7] and in assay [8] were -0.26% (inactive) and -0.66% (inactive), respectively.
As for `O=C(O)c1cc2c([nH]c1=O)CCCC2`, the viability in assay [1] was 93.5%; in assay [3] it was 93.5% (inactive); in assay [4] it was 95% (inactive); in assay [5], 88.8% (inactive); in assay [6] (setting [9]), 88%; in assay [6] (setting [10]) it was 88.8%. Further, in assay [2], the Her2 level was 81.5% (inactive). Besides, in assay [6] (H69AR cells + 2 uM doxorubicin), the differential viability (reversal) was 0.75% (inactive). The figures for the inhibition in assay [7] and in assay [8] were -2.24% (inactive) and -1.82% (inactive), respectively.
As for `OCC#CCSc1nnc(-c2ccccc2Br)o1`, the viability in assay [1] is 118%; in assay [3], 118% (inactive); in assay [4], 85.3% (inactive); in assay [5] it was 86.2% (inactive); in assay [6] (setting [9]), 80.2%; in assay [6] (setting [10]), 86.2%. Also, in assay [2], the Her2 level is 109% (inactive). Further, in assay [6] (H69AR cells + 2 uM doxorubicin), the differential viability (reversal) was 5.93% (inactive). Also, the values for the inhibition in assay [7] and in assay [8] were 0% (inactive) and 4.26% (inactive), respectively.
